Assay results taken from ChEMBL document CHEMBL1125555, “Structural alterations in desferrioxamine compatible with iron clearance in animals” (1992).

Experiments:
Assay type in all cases: functional
Rattus norvegicus [1] = experiment: Effect on 24-h cumulative iron excretion in the urine of non-iron-overloaded bileduct-cannulated rats at a concentration of 450 umol/kg after subcutaneous administration
Procedure, shortened: (§1)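 Drugs given subcutaneously in Cremophor RH-40/water (40:60) to non-iron-overloaded, bile duct-cannulated rats. Rats were fasted 24 h before dosing, and the fast continued through the experiment. Bile and urine iron were collected over 24 h and reported as induced iron (mg/kg rat) with fractions in bile and urine. Efficiency is the percentage of the theoretical total (8.37 mg/kg). n = 2–6 per group.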

Rattus norvegicus [2] = experiment: Effect on 24-hcumulative iron excretion in the urine of non-iron-overloaded bileduct-cannulated rats at a concentration of 450 umol/kg after subcutaneous administration; procedure, shortened: as §1
Rattus norvegicus [3] = experiment: Effect on 24-h cumulative iron excretion in the urine of non-iron-overloaded bileduct-cannulated rats at a concentration of 150 umol/kg after subcutaneous administration; procedure, shortened: as §1
Rattus norvegicus [4] = experiment: Effect on 24-hcumulative iron excretion in the urine of non-iron-overloaded bileduct-cannulated rats at a concentration of 150 umol/kg after subcutaneous administration; procedure, shortened: as §1
Rattus norvegicus [5] = experiment: Effect on 24-h cumulative iron excretion in the bile of non-iron-overloaded bileduct-cannulated rats at a concentration of 150 umol/kg after subcutaneous administration
Procedure, shortened: as §1, with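 “urine.” for “urine. Efficiency is the percentage of the theoretical total (8.37 mg/kg). n = 2–6 per group.”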

**Q.** How did the Iron excretion (Rattus norvegicus [1]) turn out when `CC(=O)N(O)CCCCCN` was run?
**A.** 0%

**Q.** What about the Iron excretion (Rattus norvegicus [2]) of the same compound?
**A.** -0.001 mg/kg

**Q.** How did the Iron excretion (Rattus norvegicus [3]) turn out when `CCCCCCCCCC(=O)N(O)CCCCC(=O)N(O)CCCCC(=O)N(O)CCCCCN.Cl` was run?
**A.** 9.2%

**Q.** And the Iron excretion (Rattus norvegicus [4])?
**A.** 0.017 mg/kg

**Q.** How did the Iron excretion (Rattus norvegicus [1]) turn out when `NCCCCCN(O)C(=O)CCC(=O)O` was run?
**A.** 0%

**Q.** What about the Iron excretion (Rattus norvegicus [2]) of the same compound?
**A.** -0.003 mg/kg

**Q.** What does the source list for `CC(=O)N(O)CCCCC(=O)N(O)CCCCC(=O)N(O)CCCCCN.Cl`?
**A.** Iron excretion (Rattus norvegicus [3]): 9.4%; Iron excretion (Rattus norvegicus [4]): 0.021 mg/kg

**Q.** For `CC(=O)N(O)CCCCCCCC(=O)N(O)CCCCCCCC(=O)N(O)CCCCCN.Cl`, which Iron excretion (Rattus norvegicus [3]) is on record?
**A.** 0%

**Q.** And the Iron excretion (Rattus norvegicus [4])?
**A.** 0 mg/kg

**Q.** How did the Iron excretion (Rattus norvegicus [5]) turn out when `CC(=O)N(O)CCCCCNC(=O)CCC(=O)N(O)CCCCCNC(=O)CCC(=O)N(O)CCCCCN` [DEFEROXAMINE] was run?
**A.** 74.6%

**Q.** And the Iron excretion (Rattus norvegicus [3])?
**A.** 25.4%

**Q.** What about the Iron excretion (Rattus norvegicus [4]) of the same compound?
**A.** 0.059 mg/kg
